Results pooled from the literature.
Compare with care: the assays were run in different laboratories.
Read-out: binding
tspO A138F: tspO (Cereibacter sphaeroides, UniProt Q9RFC8, A138F)
PIK3CG: Phosphatidylinositol 4,5-bisphosphate 3-kinase catalytic subunit gamma isoform (PIK3CG, Homo sapiens, UniProt P48736)
CREBBP bromodomain: CREB-binding protein, bromodomain (CREBBP, Homo sapiens, UniProt Q92793)

Compound | target | test | Kd [µM]
Nc1nc2c(ncn2[C@@H]2O[C@H](COP(=O)(O)OP(=O)(O)O)[C@@H](OP(=O)(O)OP(=O)(O)O)[C@H]2O)c(=O)[nH]1 | Dihydrofolate synthase/folylpolyglutamate synthase (Escherichia coli, UniProt P08192) | ITC | 130
CC1=C(/C=C/C(C)=C/C=C/C(C)=C/C=O)C(C)(C)CCC1 | Cellular retinoic acid-binding protein 2 (CRABP2, Homo sapiens, UniProt P29373, L122E/R112E/R133K) | fluorescence | 0.894
C=CC1=C(C)c2cc3[nH]c(cc4nc(cc5[nH]c(cc1n2)c(C)c5CCC(=O)O)C(CCC(=O)O)=C4C)c(C)c3C=C | tspO A138F | fluorescence | 0.7
CCOc1cc(-c2nncn2C)ccc1Nc1ncc2cc(C)nc(NCC(C)(C)C)c2n1 | Mitogen-activated protein kinase kinase kinase 15 (MAP3K15, Homo sapiens, UniProt Q6ZN16) | competition with immobilised ligand | > 10
CCC(=O)N1CCC(C(=O)NCC(=O)N2CCN(c3nc(-c4cnc(N)nc4C(F)F)nc(N4CCOCC4)n3)CC2)CC1 | PIK3CG | competition with immobilised ligand | 0.0013
Cc1cc(/N=N/c2ccc(S(=O)(=O)O)cc2)cc(C)c1O | CREBBP bromodomain | fluorescence | 44
CC(C)=CCc1c(O)ccc(C(=O)/C=C/c2ccc(O)cc2)c1O | Dihydroorotate dehydrogenase (quinone), mitochondrial (DHODH, Homo sapiens, UniProt Q02127) | ITC | 1.33
Cc1cc(/N=N/c2ccc(S(=O)(=O)O)cc2)ccc1O | CREBBP bromodomain | fluorescence | 76
CCC(=O)N1CCC(C(=O)N(C)CC(=O)N2CCN(c3nc(-c4cnc(N)nc4C(F)F)nc(N4CCOCC4)n3)CC2)CC1 | PIK3CG | competition with immobilised ligand | 0.016
C=CC1=C(C)C2=Cc3c(C=C)c(C)c4[n]3[Fe]([Cl])[n]3c(c(C)c(CCC(=O)O)c3=CC3=NC(=C4)C(C)=C3CCC(=O)O)=CC1=N2 | tspO A138F | fluorescence | 0.7
CO[C@H]1[C@H](O)[C@@H](CO)OC(O)[C@@H]1O (stereo partly drawn) | Nucleolar RNA helicase 2 (Homo sapiens, UniProt Q9NR30) | MST | 3.98
Cn1nnc2ccc(NC(=O)c3cccc(C(=O)O)c3)cc21 | CREBBP bromodomain | competition with immobilised ligand | 17
